# Source: article PMC6105922 (Rheumatology (Oxford, England), 2018)
# What was measured:
# serum urate (sUA) = test: Serum urate; type: in vivo, human; details: for Proportion of subjects with sUA ⩽6.0 mg/dl at 4 h after treatment: pooled cohorts
# urinary uric acid = test: Urinary uric acid excretion; type: in vivo, human; details: for FEUA (fractional excretion of uric acid) relative to baseline: data not shown; for Mean maximum ReUR (urinary uric acid excretion rate) relative to baseline: in vivo
# Procedure, shortened: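 Oral dosing was once daily after breakfast over 7-day periods in hyperuricaemic Japanese men. Total-catch urine was collected on days −1, 7, 14, 21 and 28, with 240 ml water drunk on rising, within 2 h before dosing. The urinary uric acid excretion rate (mg/h) and fractional excretion (%) were calculated per 24-h collection and compared with baseline.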
# [1] = Plasma and urine pharmacokinetics of verinurad; type: in vivo; details: human, oral
# Procedure, shortened: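 Japanese men with gout or asymptomatic hyperuricaemia (sUA ≥8 mg/dl) took oral drug once daily after breakfast, alone or with febuxostat 10, 20 or 40 mg, over 7-day periods. Serial plasma and total-catch urine were taken on days −1, 7, 14, 21 and 28. Plasma was protein-precipitated and urine water-diluted, both assayed by HPLC-MS/MS.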
# [2] = Safety: adverse events, serum creatinine, laboratory evaluations; type: in vivo, human
# Procedure, shortened: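 Males aged 21–65 were dosed orally once daily after breakfast for 7-day periods and followed to day 42. Monitoring covered adverse events (MedDRA v18.0), clinical laboratory tests including serum creatinine, vital signs, ECGs and physical examinations. An independent committee was to adjudicate serious renal events. Clinically relevant laboratory abnormalities were graded by Rheumatology Common Toxicity Criteria v2.0. Results are descriptive, in everyone given at least one dose.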
SMILES,Subjects achieving sUA ⩽6.0 mg/dl 4 h after treatment (serum urate (sUA); benzbromarone 50 mg alone),"sUA-lowering effect (serum urate (sUA); benzbromarone 50 mg, Cohort 6)",FEUA (fractional excretion of uric acid) relative to baseline (urinary uric acid),Mean maximum ReUR (urinary uric acid excretion rate) relative to baseline (urinary uric acid),Proportion of subjects with sUA ⩽6.0 mg/dl at 4 h after treatment (serum urate (sUA); febuxostat 10 mg alone) [%],Proportion of subjects with sUA ⩽6.0 mg/dl at 4 h after treatment (serum urate (sUA); febuxostat 40 mg alone) [%],"half-life ([1]; plasma, mean t½, varying verinurad doses alone or in combination with febuxostat) [h]",CL renal ([1]; urine and plasma) [mL/min],Subjects achieving sUA ⩽6.0 mg/dl 4 h after treatment (serum urate (sUA); verinurad 10 or 15 mg alone),Subjects with sCr elevation ⩾1.5 × baseline ([2]; verinurad 2.5 mg or verinurad 15 mg alone (cohort 5)),"Tolerability ([2]; verinurad 2.5 mg to 15 mg, no withdrawals due to adverse events)"
CCc1oc2ccccc2c1C(=O)c1cc(Br)c(O)c(Br)c1 [benzbromarone],All subjects,generally similar in sUA-lowering effect to verinurad 5 mg combined with febuxostat 20 mg,,,,,,,,,
"Cc1nc(-c2ccc(OCC(C)C)c(C#N)c2)sc1C(=O)O [febuxostat, reference compound]",,,reduced,reduced,20.8,83.3,,,,,
CC(C)(Sc1ccncc1-c1ccc(C#N)c2ccccc12)C(=O)O [verinurad],,,increased in a dose-dependent manner,increased,,,13 to 24,12.4 to 15.1,All subjects,Two subjects,well tolerated
